In ChEMBL document CHEMBL1156462, “Seco-pregnane steroids target the subgenomic RNA of alphavirus-like RNA viruses” (Proc Natl Acad Sci U S A, 2007):
pEC50: −log10 of the molar value. The source made the active and inactive calls. No cut-off for these calls is given here.

Legend:
Tobacco mosaic virus [1] = assay: Reduction of coat protein sgRNA level in TMV U1 infected tobacco BY2 protoplast at 50 nM administered after 4 hrs postinfection; type: functional, organism-based
Summary of the method: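 BY-2 protoplasts infected with TMV supplemented with compound up to 50 nM; total RNA extracted by TRIzol 4 h after infection, and CP sgRNA, I₂ sgRNA and genomic RNA detected by Northern blot with CP gene probe, 28S rRNA as loading control.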

Tobacco mosaic virus [2] = assay: Reduction of coat protein level in TMV U1 infected tobacco BY2 protoplast by ELISA; type: functional, organism-based
Summary of the method: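 BY-2 protoplasts inoculated with TMV pretreated with a range of compound concentrations; coat protein measured by ELISA, three repeats per concentration, mean ± SD.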

[3] = Growth inhibition of hamster BHK21 cells at 100 nM after 48 hrs; type: cell-based, Mesocricetus auratus; conditions: bhk-21, 48 h, 0.1 µM
Summary of the method: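 BHK-21 cells mock-infected and incubated with 100 nM compound for 48 h; cell morphology and growth examined by light microscopy.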

Sindbis virus [4] = assay: Decrease in Sindbis virus XJ160 accumulation in BHK21 cells […] by ELISA; type: functional, organism-based; conditions: XJ160, BHK-21
Summary of the method: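 BHK-21 cells inoculated with SINV XJ-160 premixed with compound (MOI 0.01, 15-min pretreatment, 1-h adsorption). Virus accumulation measured by ELISA as blank-subtracted OD₄₅₀, averaged over nine repeats per concentration.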

[5] = Selectivity index, ratio of CC50 for hamster BHK21 cells to EC50 for Sindbis virus XJ160; type: toxicity, cell-based, BHK-21; conditions: read-out: Ratio CC50/EC50
Summary of the method: (§1)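 SINV XJ-160 at 2 × 10⁵ pfu/ml was premixed with compound for 15 min. It was then adsorbed 1 h to BHK-21 cells, MOI 0.01, in quadruplicate. Cells were washed and kept in DMEM/5% FBS at 37°C. CC50 was 50% inhibition of uninfected BHK-21 proliferation. Index = CC50/EC50.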

Sindbis virus [6] = assay: Reduction of Sindbis virus infection-induced mortality rate in newborn BALB/c mouse assessed as mouse survival at 100 mg/kg administered 1 hr before viral infection; type: functional, organism-based; set-up: dose 100 mg/kg
Summary of the method: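 Newborn BALB/c mice (2–3 days old, ≈2 g), 11 per group, given 20 μl compound at 100 mg/kg BW 1 or 4 h before intracerebral inoculation with 20 μl medium containing 100 × LD₅₀ SINV. Survivors counted at 3, 4, 5, 6 and 7 days after inoculation.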

Sindbis virus [7] = assay: Antiviral activity against Sindbis virus in BHK21 cells assessed as inhibition of virus-induced cytopathogenicity; type: functional, organism-based; conditions: BHK-21
Influenza A virus = assay: Antiviral activity against influenza A virus in Madin-Darby kidney cells assessed as inhibition of virus-induced cytopathogenicity; type: functional, organism-based
Summary of the method: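 Influenza A virus was tested on Madin–Darby canine kidney cells seeded at 2 × 10⁵ per well 24 h before use. Infection used the dose causing 100% CPE at 3 dpi. Compound was premixed with virus at final 100–0 nM (8 levels). Uninfected and virus-only controls were included per plate. Read-out was 50% inhibition of cytopathogenicity.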

unidentified adenovirus = assay: Antiviral activity against adenovirus in 983A cells assessed as inhibition of virus-induced cytopathogenicity; type: functional, organism-based
Summary of the method: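 Cells seeded at 2 × 10⁵ per well 24 h before use (BHK-21 for GETV, H9 for HIV, CIK for Reovirus, 983A for adenovirus, Veto for measles virus). Infected at a dose giving 100% cytopathic effect at 3 dpi; virus premixed with compound at final 100, 50, 10, 3, 2, 1.5, 1, 0 nM. Infected and uninfected untreated controls on each plate.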

[8] = Selectivity index, ratio of CC50 for BHK21 cells to EC50 for Sindbis virus; type: toxicity, cell-based, BHK-21; conditions: hamster, read-out: Ratio CC50/EC50; summary of the method: as §1
Tobacco mosaic virus [9] = assay: Inhibition of TMV U1 multiplication in tobacco BY2 protoplast at 10 nM assessed as inhibition of local lesions on Chenopodium quinoa leaves by local lesion assay after 3 days postinfection; type: functional; conditions: U1, 72 h
Summary of the method: (§2)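 TMV premixed with compound at a range of concentrations used to inoculate tobacco BY-2 protoplasts; virus multiplication then assayed by counting local lesions on the local lesion host Chenopodium quinoa.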

Tobacco mosaic virus [10] = assay: Inhibition of TMV U1 multiplication in tobacco BY2 protoplast at 20 nM assessed as inhibition of local lesions on Chenopodium quinoa leaves by local lesion assay after 3 days postinfection; type: functional; conditions: U1, 72 h; summary of the method: as §2
Tobacco mosaic virus [11] = assay: Inhibition of TMV U1 multiplication in tobacco BY2 protoplast at 50 nM assessed as inhibition of local lesions on Chenopodium quinoa leaves by local lesion assay after 3 days postinfection; type: functional; conditions: U1, 72 h; summary of the method: as §2
Tobacco mosaic virus [12] = assay: Inhibition of TMV U1 multiplication in tobacco BY2 protoplast at 20 nM assessed as local lesion size on Chenopodium quinoa leaves by local lesion assay; type: functional
Tobacco mosaic virus [13] = assay: Antiviral activity against TMV U1 infected Nicotiana tabacum cv K326 plant leaves assessed as inhibition of systemic virus infection; type: functional, organism-based

Q: Which results are given for CO[C@@H]1C[C@H](O[C@H]2CC[C@@]3(C)C(=CC[C@H]4C(=O)OC5CO[C@]6(C)OC=C(CC[C@@H]43)[C@H]56)C2)O[C@H](C)[C@H]1O[C@H]1C[C@H](O)[C@H](O[C@@H]2C[C@@H](OC)[C@H](O[C@@H]3O[C@H](CO)[C@@H](O[C@@H]4O[C@H](CO)[C@@H](O)[C@H](O)[C@H]4O)[C@H](O)[C@H]3O)[C@@H](C)O2)[C@@H](C)O1 (stereo not given in full) [PANICULATUMOSIDE C]?
A: Activity (Tobacco mosaic virus [1]): Active; Activity (Tobacco mosaic virus [2]): Dose-dependent effect; Activity [3]: Non-toxic; pEC50 (Sindbis virus [4]): 8.82; selectivity ratio [5]: 11000; Activity (Sindbis virus [6]): Toxic; pEC50 (Sindbis virus [7]): 8.82; pEC50 (Influenza A virus): < 4.70; pEC50 (unidentified adenovirus): < 4.60; selectivity ratio [8]: 11000; inhibition at 0.01 µM (Tobacco mosaic virus [9]): 19%; inhibition at 0.02 µM (Tobacco mosaic virus [10]): 40%; inhibition at 0.05 µM (Tobacco mosaic virus [11]): 100%; Activity (Tobacco mosaic virus [12]): 1.6 mm; Activity (Tobacco mosaic virus [13]): Active
